1 compound from ChEMBL document CHEMBL4699485, “Discovery and Development of SPR519 as a Potent, Selective, and Orally Bioavailable Inhibitor of PI3Kα and mTOR Kinases for the Treatment of Solid Tumors” (J Med Chem, 2020) can be followed below.

For orientation: Tmax means the time at which the peak concentration occurs. As a reminder, the inhibition is the relative decrease from the control value, in per cent. A word on the IC50: it is the concentration at which inhibition is half-maximal. One may read the AUC as the area under the concentration-time curve, a measure of exposure.

Active and inactive are the calls of the source. No cut-off for these calls is given here.

A short description of data set [1]: Tmax in Swiss mouse at 1 mg/kg, po via gavage by LC-MS/MS analysis. Format: ADME, organism-based. Conditions: in vivo. Put shortly:
(§1)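 Female Swiss mice (n=3/group) were fasted overnight, then gavaged with compound in 0.5% CMC/0.5% Tween 80 at 10 mL/kg. Serial blood samples at 0.16, 0.5, 1, 2, 4, 6 and 8 h were taken into heparinized tubes and spun to plasma. Plasma was extracted with acetonitrile containing verapamil (400 ng/mL) and quantified by LC-MS/MS against plasma calibration curves. Tmax was derived from the concentration–time profile.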

The nature of data set [2]: Drug level in Swiss mouse kidney at 30 mg/kg, po administered twice daily via gavage for 5 days and measured post last dose by LC-MS/MS analysis. Conditions: time 5 day, read-out: Drug uptake. Format: ADME, organism-based. Put shortly:
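Female Swiss mice (n=3) given 30 mg/kg in 0.5% CMC/Tween 80 by oral gavage twice daily for 5 days, with two vehicle controls. After sacrifice, liver, kidney, lung, uterus and brain were collected, homogenized in water and solvent-extracted. Drug concentration (ng/g) measured by LC-MS/MS.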

Data set [3] in a line: Tmax in Swiss mouse at 3 mg/kg, po via gavage by LC-MS/MS analysis. It is filed as ADME, organism-based. Conditions: in vivo. In outline: as §1
Data set [4] has as its target Phosphatidylinositol 4-kinase beta (Homo sapiens) (UniProt Q9UBF8). The experiment in a line: Inhibition of human PI4kbeta at 1 uM using fluorescently labeled peptide substrate measured after 3 hrs by microfluidic mobility shift assay relative to control. In outline:
(§2)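 Single-concentration screen at 1 µM in duplicate, 1% final DMSO. Kinase (typically 1 nM), fluorescently labeled peptide substrate (typically 1 µM), ATP at Km and Mg²⁺ incubated about 3 h at 25 °C, then EDTA-quenched. Substrate and phosphorylated product separated by microfluidic electrophoresis and quantified by fluorescence.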

A further data set concerns the target Cytochrome P450 3A4 (Homo sapiens, UniProt P08684). Put plainly: Inhibition of CYP3A4 in human liver microsomes using isoform-specific probe substrates preincubated for 5 mins followed by NADPH addition by LC-MS/MS analysis. Format: ADME. In outline: (§3)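 Human liver microsomes premixed with buffer and a CYP-specific FDA-recommended probe substrate, then spiked with inhibitor, in duplicate. After 5 min preincubation at 37 °C, reaction started with NADPH and run at 37 °C for a set time, then quenched. Metabolite formation quantified by HPLC/LC-MS/MS to derive the concentration giving 50% inhibition.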
For orientation: Liver microsomes are a subcellular fraction often used to study metabolism.

In the next data set the target is Cytochrome P450 2C19 (Homo sapiens, UniProt P33261). The experiment in a line: Inhibition of CYP2C19 in human liver microsomes using isoform-specific probe substrates preincubated for 5 mins followed by NADPH addition by LC-MS/MS analysis. Format: ADME. Put shortly: as §3
Data set [5] can be described thus: Toxicity in Swiss mouse assessed as piloerection at 30 mg/kg, po administered twice daily via gavage for 12 days and measured on day 9. Format: organism-based. Conditions: in vivo, 288 h, time 12 day. Put shortly: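 Female Swiss mice (4 treated, 2 controls) were gavaged twice daily for 12 days, with compound in 0.5% CMC and Tween 80. Clinical signs including body coat, body weight, temperature, feed intake and general activity were monitored daily.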

Data set [6] deals with Dual specificity mitogen-activated protein kinase kinase 2 (Homo sapiens) (UniProt P36507). Put plainly: Inhibition of human MEK2 at 1 uM using fluorescently labeled peptide substrate measured after 3 hrs by microfluidic mobility shift assay relative to control. Put shortly:
as §2

Data set [7] is described as follows: Elimination half life in Swiss mouse at 10 mg/kg, po via gavage by LC-MS/MS analysis. It is filed as ADME, organism-based. The following applies: in vivo, read-out: beta t1/2 (converted). In outline: (§4)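 Female Swiss mice (n=3/group), fasted overnight, given single oral gavage dose in 0.5% CMC/0.5% Tween 80 (10 mL/kg) at 1, 3 or 10 mg/kg. Serial blood sampling at 0.16–8 h into heparinized tubes. Plasma extracted with acetonitrile containing verapamil internal standard and quantified by LC-MS/MS. Cmax, Tmax, AUC and t1/2 derived from the concentration–time profile.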

Data set [8] concerns the target Protein kinase C zeta type (Homo sapiens) (UniProt Q05513). The experiment in a line: Inhibition of human PRKCZ at 1 uM using fluorescently labeled peptide substrate measured after 3 hrs by microfluidic mobility shift assay relative to control. Put shortly: as §2
Data set [9] in a line: AUC in Swiss mouse at 3 mg/kg, po via gavage by LC-MS/MS analysis. Format: ADME, organism-based. Also noted: dose 3 mg/kg. The following applies: in vivo. Put shortly:
as §4

Data set [10] in a line: Toxicity in Swiss mouse assessed as discoloration of uterus at 30 mg/kg, po administered twice daily via gavage for 5 days and measured post last dose. It is filed as organism-based. The following applies: in vivo, 120 h, time 5 day. In outline:
(§5)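 Female Swiss mice (3 treated, 2 controls) were gavaged twice daily for 5 days, with compound in 0.5% CMC and Tween 80. After the last dosing the animals were sacrificed. Liver, kidney, lung, uterus and brain were excised and inspected visually for morphology and color change.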

Data set [11] addresses Phosphatidylinositol 4,5-bisphosphate 3-kinase catalytic subunit delta isoform (Homo sapiens) (UniProt O00329). The experiment in a line: Inhibition of human PI3kdelta at 1 uM using fluorescently labeled peptide substrate measured after 3 hrs by microfluidic mobility shift assay relative to control. Put shortly:
as §2

The target in data set [12] is Dual specificity mitogen-activated protein kinase kinase 1 (Homo sapiens) (UniProt Q02750). The experiment in a line: Inhibition of human MEK1 at 1 uM using fluorescently labeled peptide substrate measured after 3 hrs by microfluidic mobility shift assay relative to control. In outline: as §2
The target in data set [13] is Ribosomal protein S6 kinase beta-2 (Homo sapiens) (UniProt Q9UBS0). The experiment in a line: Inhibition of human RPS6KB2 at 1 uM using fluorescently labeled peptide substrate measured after 3 hrs by microfluidic mobility shift assay relative to control. In outline: as §2
In data set [14] the target is Cyclin-dependent kinase 7 (Homo sapiens) (UniProt P50613). The experiment in a line: Inhibition of human CDK7 at 1 uM using fluorescently labeled peptide substrate measured after 3 hrs by microfluidic mobility shift assay relative to control. In outline:
as §2

The nature of data set [15]: Toxicity in Swiss mouse assessed as morphological changes in uterus at 30 mg/kg, po administered twice daily via gavage for 5 days and measured post last dose. Conditions: in vivo, 120 h, time 5 day. Format: organism-based. Put shortly: as §5
The nature of data set [16]: Toxicity in Swiss mouse assessed as change in body coat at 10 mg/kg, po administered twice daily via gavage for 5 days and measuring daily during compound dosing. Format: organism-based. The following applies: in vivo, 120 h, time 5 day. In outline:
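Female Swiss mice (3 treated, 2 vehicle controls) received oral gavage twice daily for 5 days, with compound formulated in 0.5% CMC and Tween 80. Body weight, body temperature, body coat, feed intake, eyes, feces and general activity were observed daily.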

For the next data set, the system named is SK-OV-3. Put plainly: Antitumor activity against human SK-OV-3 cells xenografted in CD1 nude mouse assessed as tumor growth inhibition at 2.5 mg/kg, po administered once daily for 27 days and measured on day 3. The following applies: time 27.0 day. Format: functional, organism-based. Put shortly:
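Female CD1 nude mice bearing subcutaneous SK-OV-3 xenografts, randomized at average tumor size 120–130 mm³, five per group. Given oral doses of 2.5, 5 or 10 mg/kg once daily for 27 days alongside a vehicle control. Tumor volume from caliper length and width as (width² × length)/2, tracked every third day. Two-way ANOVA with Dunnett's test, n=5.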
A general note: Xenograft models place foreign cells or tissue in a host animal.

The next data set is filed under the species Homo sapiens. The experiment in a line: Channel blockade of human ERG G601S mutant expressed in mammalian expression system assessed as effect on surface expression of channel at 1 to 30 uM by HERG-Lite assay. The following applies: dose microM 1-30. Put shortly:
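HERG-lite assay scoring both channel blocking and trafficking inhibition, with test compound at 1, 10 and 30 µM. Geldanamycin (1 µM) served as the trafficking-inhibition reference and astemizole as the standard hERG binder.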

Data set [17] deals with RAC-alpha serine/threonine-protein kinase (Homo sapiens) (UniProt P31749). The experiment in a line: Inhibition of human AKT1 at 1 uM using fluorescently labeled peptide substrate measured after 3 hrs by microfluidic mobility shift assay relative to control. In outline: as §2
Chain of RAC-alpha serine/threonine-protein kinase (Homo sapiens) (P31749 whole entry): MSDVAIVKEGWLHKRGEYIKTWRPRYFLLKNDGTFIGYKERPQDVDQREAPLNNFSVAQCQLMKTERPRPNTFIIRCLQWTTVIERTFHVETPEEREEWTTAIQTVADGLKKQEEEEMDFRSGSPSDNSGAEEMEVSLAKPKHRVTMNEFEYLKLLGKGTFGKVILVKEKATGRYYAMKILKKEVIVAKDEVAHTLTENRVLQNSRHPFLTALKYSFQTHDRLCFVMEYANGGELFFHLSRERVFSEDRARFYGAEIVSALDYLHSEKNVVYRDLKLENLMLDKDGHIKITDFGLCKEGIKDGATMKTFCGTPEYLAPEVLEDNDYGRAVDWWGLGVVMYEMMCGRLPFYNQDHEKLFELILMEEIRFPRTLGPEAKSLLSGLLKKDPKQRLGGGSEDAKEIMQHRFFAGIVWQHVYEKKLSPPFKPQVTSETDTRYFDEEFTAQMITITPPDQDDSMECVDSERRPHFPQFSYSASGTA

Chain of Dual specificity mitogen-activated protein kinase kinase 1 (Homo sapiens) (Q02750 whole entry): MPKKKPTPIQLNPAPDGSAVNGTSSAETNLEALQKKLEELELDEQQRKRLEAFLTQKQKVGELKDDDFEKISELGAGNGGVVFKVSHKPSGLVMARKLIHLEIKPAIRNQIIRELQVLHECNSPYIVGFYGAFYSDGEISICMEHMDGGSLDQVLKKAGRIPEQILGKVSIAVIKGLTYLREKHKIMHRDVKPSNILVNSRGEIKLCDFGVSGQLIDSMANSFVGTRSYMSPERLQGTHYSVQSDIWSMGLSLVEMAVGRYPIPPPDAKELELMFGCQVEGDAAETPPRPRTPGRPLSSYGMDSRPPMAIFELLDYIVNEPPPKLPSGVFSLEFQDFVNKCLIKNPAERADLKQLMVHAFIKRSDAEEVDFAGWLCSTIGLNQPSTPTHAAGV
Chain of Cyclin-dependent kinase 7 (Homo sapiens) (P50613 whole entry): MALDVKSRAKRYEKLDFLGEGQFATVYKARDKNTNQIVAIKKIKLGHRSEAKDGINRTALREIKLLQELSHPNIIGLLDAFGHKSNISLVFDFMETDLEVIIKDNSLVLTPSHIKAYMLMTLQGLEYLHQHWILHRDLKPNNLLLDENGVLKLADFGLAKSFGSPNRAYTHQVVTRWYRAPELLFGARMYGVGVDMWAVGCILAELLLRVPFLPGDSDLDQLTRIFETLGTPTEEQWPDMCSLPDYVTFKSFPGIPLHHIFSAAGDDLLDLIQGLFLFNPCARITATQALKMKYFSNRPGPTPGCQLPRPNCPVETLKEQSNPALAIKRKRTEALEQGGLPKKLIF
Chain of Cytochrome P450 2C19 (P33261 whole entry, canonical isoform): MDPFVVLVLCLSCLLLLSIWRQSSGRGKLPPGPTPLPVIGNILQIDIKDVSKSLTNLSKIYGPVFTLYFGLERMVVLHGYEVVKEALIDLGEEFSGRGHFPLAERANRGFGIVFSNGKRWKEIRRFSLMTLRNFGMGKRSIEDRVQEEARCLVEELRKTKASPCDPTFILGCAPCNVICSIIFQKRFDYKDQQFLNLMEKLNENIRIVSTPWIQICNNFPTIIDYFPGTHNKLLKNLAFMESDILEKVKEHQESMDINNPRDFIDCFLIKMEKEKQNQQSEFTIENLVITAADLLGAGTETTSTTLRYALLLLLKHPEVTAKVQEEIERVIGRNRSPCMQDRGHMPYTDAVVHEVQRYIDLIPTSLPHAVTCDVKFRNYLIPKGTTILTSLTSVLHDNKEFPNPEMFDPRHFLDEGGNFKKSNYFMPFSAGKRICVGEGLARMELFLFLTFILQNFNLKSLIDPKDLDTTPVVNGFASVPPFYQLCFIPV
Chain of Cytochrome P450 3A4 (P08684 whole entry, canonical isoform): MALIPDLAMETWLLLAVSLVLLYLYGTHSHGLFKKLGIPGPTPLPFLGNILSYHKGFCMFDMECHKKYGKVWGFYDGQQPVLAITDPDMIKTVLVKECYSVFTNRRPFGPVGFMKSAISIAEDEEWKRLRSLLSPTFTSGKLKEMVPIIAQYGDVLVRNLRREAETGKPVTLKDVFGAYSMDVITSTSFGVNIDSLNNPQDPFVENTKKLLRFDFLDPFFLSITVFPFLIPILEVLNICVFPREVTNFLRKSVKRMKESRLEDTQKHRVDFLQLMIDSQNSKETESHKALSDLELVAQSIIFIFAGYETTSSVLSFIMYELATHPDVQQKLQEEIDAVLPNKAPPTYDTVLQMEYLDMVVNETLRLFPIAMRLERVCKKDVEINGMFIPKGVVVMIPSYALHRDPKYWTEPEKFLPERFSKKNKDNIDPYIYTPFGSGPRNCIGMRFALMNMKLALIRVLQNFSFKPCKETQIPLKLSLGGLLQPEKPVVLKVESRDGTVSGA
Chain of Phosphatidylinositol 4,5-bisphosphate 3-kinase catalytic subunit delta isoform (Homo sapiens) (O00329 whole entry, canonical isoform): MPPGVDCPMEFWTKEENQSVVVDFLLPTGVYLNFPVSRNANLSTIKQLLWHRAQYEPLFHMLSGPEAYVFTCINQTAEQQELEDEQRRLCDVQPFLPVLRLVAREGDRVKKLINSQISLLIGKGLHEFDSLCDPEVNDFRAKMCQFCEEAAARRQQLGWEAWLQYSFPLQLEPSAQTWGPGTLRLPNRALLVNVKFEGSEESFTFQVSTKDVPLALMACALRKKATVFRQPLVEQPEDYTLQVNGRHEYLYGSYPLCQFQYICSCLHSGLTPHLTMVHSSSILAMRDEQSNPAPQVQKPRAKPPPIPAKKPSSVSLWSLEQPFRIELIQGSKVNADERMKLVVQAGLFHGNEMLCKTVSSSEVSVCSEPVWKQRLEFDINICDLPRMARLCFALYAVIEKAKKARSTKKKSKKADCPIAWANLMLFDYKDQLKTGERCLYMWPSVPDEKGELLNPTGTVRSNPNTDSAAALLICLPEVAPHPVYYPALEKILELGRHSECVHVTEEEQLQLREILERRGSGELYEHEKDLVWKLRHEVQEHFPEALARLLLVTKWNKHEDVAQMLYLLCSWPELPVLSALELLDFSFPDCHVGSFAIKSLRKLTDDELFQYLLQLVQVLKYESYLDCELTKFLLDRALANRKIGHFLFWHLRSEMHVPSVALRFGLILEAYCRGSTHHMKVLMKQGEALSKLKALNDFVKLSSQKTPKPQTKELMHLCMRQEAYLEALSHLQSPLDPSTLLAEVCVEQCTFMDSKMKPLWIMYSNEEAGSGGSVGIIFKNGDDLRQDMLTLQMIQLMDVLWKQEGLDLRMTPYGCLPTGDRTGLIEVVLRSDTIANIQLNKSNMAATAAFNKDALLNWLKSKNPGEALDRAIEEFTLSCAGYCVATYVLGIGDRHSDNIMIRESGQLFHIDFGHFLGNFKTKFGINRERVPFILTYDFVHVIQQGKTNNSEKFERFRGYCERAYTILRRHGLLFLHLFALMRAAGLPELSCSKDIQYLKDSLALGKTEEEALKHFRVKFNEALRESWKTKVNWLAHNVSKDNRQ
Chain of Ribosomal protein S6 kinase beta-2 (Homo sapiens) (Q9UBS0 whole entry): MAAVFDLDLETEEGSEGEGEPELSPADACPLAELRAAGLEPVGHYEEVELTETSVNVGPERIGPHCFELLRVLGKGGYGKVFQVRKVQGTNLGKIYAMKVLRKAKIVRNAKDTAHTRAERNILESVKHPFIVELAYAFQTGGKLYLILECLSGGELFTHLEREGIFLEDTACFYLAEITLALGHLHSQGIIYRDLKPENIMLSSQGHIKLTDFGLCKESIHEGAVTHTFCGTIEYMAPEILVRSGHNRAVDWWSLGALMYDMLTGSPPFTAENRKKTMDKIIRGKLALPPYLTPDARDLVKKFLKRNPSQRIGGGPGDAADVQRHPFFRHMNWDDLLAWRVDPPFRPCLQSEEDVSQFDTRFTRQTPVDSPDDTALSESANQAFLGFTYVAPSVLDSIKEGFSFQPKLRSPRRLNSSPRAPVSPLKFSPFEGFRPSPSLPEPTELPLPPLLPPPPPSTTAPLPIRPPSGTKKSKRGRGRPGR
Chain of Dual specificity mitogen-activated protein kinase kinase 2 (Homo sapiens) (P36507 whole entry): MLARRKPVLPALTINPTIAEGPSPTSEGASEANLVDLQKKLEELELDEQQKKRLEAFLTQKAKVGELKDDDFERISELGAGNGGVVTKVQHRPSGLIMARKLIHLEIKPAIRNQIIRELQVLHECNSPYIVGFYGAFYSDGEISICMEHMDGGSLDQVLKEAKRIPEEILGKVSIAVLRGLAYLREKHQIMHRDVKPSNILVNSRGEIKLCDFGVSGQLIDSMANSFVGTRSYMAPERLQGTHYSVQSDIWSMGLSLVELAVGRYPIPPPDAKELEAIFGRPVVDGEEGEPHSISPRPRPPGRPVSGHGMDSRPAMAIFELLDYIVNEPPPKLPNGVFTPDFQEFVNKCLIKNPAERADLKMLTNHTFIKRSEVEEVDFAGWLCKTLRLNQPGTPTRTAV
Chain of Phosphatidylinositol 4-kinase beta (Homo sapiens) (Q9UBF8 2-816 limits assumed): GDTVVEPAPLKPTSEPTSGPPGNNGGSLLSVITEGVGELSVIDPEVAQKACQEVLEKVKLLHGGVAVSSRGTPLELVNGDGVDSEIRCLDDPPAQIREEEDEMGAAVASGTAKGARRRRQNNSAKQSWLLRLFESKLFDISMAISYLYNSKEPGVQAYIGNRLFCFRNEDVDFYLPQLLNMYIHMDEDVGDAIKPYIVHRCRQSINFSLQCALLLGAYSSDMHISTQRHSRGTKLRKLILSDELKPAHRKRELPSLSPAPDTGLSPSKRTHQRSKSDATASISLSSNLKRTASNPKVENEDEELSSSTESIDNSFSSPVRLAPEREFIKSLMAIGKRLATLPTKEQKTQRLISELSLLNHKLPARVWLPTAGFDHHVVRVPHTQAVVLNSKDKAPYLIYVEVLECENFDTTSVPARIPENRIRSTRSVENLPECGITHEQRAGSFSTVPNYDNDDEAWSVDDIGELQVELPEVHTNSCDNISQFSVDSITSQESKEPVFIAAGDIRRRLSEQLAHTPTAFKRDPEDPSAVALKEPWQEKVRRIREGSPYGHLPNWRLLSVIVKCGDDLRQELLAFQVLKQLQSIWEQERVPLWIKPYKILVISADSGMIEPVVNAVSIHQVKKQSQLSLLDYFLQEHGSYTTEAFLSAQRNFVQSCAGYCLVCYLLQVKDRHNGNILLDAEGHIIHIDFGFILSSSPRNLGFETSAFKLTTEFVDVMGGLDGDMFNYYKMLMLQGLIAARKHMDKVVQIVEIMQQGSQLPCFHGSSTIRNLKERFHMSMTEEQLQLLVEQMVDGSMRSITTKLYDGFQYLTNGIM

With `CN(C)C(=O)c1ccc(Oc2nc(-c3cnc(N)s3)nc(N3CCOCC3)n2)cc1`, the figures for the Tmax in data set [1] and in data set [3] were 1.33 h and 1.5 h, respectively. The concentration at 120 h in data set [2] is 160 ng/g. Also, the inhibition is -3% in data set [4]; 1% in data set [6]; 0% in data set [8]; 88% in [11]; 0% in data set [12]; -3% in data set [13]. For the same compound, the inhibition in data set [14] was -10%; in data set [17], -1%. Besides, the IC50 against Cytochrome P450 3A4 and against Cytochrome P450 2C19 was above 10 µM throughout. In addition, the Activity entry in [5] is listed as “Toxic”; in data set [10] it was “Non-Toxic”; in data set [15], “Non-Toxic”; in [16], “Non-Toxic”. Moreover, the half-life in data set [7] is 2.52 h. The compound further displayed an exposure (AUC) in data set [9] of 32.1 µM·h. Moreover, the TGI entry in the data set with SK-OV-3 is “Active”. Also, the result in the data set listed under Homo sapiens was Active.
